Reference: ChEMBL document CHEMBL1152541, “Staurosporine tethered peptide ligands that target cAMP-dependent protein kinase (PKA): optimization and selectivity profiling” (Bioorg Med Chem, 2009)
*1 amine or outer side, *2 acyl side, *3 side chain or, on linkers, in order; H or OH if unused. Where a SMILES comes first, the peptide text is derived from it. Bridges are numbered along the chain shown (N, C = ends). [ ]: non-standard residue; d: D form. The star is where a group is joined. Staurosporine = CO[C@@H]1[C@H](N(C)*)C[C@H]2O[C@]1(C)n1c3ccccc3c3c4c(c5c6ccccc6n2c5c31)C(=O)NC4; Suc = O=C(CCC(=O)[*:2])[*:1]; Dap = NC[C@H](N)C(=O)O; βAla = NCCC(=O)O

Key:
[1] = target: Casein kinase I isoform delta (Homo sapiens) (UniProt P48730); assay: Binding affinity to human CSNK1D at 500 nM by cell-based competition binding assay relative to control in presence of DTT
Chain of Casein kinase I isoform delta (Homo sapiens) (P48730 whole entry, looked up, canonical isoform): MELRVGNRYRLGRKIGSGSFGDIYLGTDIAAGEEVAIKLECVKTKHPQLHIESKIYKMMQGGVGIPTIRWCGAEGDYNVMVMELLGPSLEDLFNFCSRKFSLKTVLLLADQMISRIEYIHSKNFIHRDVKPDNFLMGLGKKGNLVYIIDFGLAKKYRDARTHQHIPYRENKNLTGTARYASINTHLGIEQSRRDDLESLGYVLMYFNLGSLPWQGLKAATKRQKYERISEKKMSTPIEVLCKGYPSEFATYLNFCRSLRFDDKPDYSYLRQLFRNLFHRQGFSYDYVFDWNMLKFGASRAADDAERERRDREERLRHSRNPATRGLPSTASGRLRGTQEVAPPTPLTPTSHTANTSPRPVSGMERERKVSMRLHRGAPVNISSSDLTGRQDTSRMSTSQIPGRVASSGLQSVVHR
Procedure, shortened: (§1)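 Commercial (Ambit) competitive kinase-binding panel of 90 kinases measured the binding profile. Run under reducing conditions of 7.5 mM DTT. Binding is expressed relative to control.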

[2] = target: T1, Tyrosine-protein kinase ZAP-70 (Homo sapiens) (UniProt P43403); assay: Binding affinity to human ZAP70 at 500 nM by cell-based competition binding assay relative to control in presence of DTT
T1 sequence (whole entry): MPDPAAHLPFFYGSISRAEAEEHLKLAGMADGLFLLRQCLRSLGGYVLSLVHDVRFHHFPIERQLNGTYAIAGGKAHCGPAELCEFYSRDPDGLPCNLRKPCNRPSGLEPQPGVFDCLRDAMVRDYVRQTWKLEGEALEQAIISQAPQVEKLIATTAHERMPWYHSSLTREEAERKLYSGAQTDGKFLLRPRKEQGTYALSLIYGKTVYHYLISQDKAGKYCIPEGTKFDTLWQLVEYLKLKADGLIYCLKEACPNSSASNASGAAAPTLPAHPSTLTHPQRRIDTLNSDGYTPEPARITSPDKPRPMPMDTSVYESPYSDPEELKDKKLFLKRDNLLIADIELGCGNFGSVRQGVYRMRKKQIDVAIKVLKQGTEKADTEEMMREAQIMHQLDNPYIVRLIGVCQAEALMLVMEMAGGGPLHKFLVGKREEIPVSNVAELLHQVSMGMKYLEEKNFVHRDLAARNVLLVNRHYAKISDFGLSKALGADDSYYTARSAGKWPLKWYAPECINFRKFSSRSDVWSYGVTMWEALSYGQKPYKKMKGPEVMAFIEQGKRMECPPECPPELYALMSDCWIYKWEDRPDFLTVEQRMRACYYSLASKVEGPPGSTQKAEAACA

[3] = target: Mast/stem cell growth factor receptor Kit (Homo sapiens) (UniProt P10721); assay: Binding affinity to human KIT at 500 nM by cell-based competition binding assay relative to control in presence of DTT
Chain of Mast/stem cell growth factor receptor Kit (Homo sapiens) (P10721 whole entry): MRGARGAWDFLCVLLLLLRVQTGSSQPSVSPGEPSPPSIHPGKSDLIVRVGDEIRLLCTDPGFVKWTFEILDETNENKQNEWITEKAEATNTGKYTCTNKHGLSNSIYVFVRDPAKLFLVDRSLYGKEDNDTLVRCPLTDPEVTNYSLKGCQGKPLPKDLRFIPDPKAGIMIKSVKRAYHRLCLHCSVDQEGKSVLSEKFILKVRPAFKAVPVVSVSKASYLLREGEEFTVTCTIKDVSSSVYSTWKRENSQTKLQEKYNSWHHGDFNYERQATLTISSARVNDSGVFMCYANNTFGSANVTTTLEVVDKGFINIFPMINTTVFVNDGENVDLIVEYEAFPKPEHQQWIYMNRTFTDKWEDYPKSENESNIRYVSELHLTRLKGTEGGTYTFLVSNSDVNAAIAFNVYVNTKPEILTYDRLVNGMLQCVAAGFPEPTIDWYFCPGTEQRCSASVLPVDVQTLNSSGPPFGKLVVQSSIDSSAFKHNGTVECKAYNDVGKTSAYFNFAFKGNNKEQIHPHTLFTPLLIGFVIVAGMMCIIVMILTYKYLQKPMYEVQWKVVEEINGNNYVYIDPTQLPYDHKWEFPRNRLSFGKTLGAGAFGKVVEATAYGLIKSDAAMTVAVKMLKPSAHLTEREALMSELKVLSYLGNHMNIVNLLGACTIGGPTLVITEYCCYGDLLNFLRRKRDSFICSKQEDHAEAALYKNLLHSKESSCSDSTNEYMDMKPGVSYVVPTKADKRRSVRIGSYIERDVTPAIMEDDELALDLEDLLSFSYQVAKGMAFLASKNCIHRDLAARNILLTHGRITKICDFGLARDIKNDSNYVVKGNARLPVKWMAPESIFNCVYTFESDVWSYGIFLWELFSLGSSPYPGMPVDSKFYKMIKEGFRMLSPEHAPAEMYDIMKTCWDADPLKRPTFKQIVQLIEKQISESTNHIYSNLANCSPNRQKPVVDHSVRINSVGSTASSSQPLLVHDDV
Procedure, shortened: (§2)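 Competition binding screen (Ambit) across a panel of 90 kinases, scoring test ligand displacement of each kinase's binding relative to control. The screen ran under reducing conditions with 7.5 mM DTT.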

[4] = target: Aurora kinase B (Homo sapiens) (UniProt Q96GD4); assay: Binding affinity to human aurora kinase B at 500 nM by cell-based competition binding assay relative to control in presence of DTT
Chain of Aurora kinase B (Homo sapiens) (Q96GD4 whole entry, canonical isoform): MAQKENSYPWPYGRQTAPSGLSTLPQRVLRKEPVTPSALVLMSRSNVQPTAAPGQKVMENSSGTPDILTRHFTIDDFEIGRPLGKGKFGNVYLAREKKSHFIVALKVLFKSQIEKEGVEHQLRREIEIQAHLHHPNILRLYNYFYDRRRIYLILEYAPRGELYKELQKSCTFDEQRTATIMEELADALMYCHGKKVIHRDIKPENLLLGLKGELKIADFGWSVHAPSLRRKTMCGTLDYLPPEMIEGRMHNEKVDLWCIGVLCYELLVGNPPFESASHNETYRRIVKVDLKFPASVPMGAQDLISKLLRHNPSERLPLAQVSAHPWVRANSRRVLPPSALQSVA

[5] = target: Phosphatidylinositol 4,5-bisphosphate 3-kinase catalytic subunit alpha isoform (Homo sapiens) (UniProt P42336); assay: Binding affinity to human PIK3Calpha at 200 nM by cell-based competition binding assay relative to control in presence of DTT
[6] = target: Mitogen-activated protein kinase 10 (Homo sapiens) (UniProt P53779); assay: Binding affinity to human JNK3 at 200 nM by cell-based competition binding assay relative to control in presence of DTT; procedure, shortened: as §2
Chain of Mitogen-activated protein kinase 10 (Homo sapiens) (P53779 whole entry): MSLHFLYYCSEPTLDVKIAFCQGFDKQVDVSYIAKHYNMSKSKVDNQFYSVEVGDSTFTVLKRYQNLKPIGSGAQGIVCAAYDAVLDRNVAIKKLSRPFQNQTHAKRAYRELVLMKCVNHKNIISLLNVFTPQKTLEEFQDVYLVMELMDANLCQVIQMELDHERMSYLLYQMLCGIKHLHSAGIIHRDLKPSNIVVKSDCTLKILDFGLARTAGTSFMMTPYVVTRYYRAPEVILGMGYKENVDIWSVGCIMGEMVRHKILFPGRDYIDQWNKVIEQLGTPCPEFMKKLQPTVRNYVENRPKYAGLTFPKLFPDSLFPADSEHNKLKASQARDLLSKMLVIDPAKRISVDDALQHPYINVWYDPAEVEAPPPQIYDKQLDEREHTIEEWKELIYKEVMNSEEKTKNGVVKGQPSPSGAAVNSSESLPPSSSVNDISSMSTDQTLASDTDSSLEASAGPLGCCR

[7] = target: Insulin-like growth factor 1 receptor (Homo sapiens) (UniProt P08069); assay: Binding affinity to human IGF1R at 200 nM by cell-based competition binding assay relative to control in presence of DTT; procedure, shortened: as §2
[8] = target: Ribosomal protein S6 kinase alpha-3 (Homo sapiens) (UniProt P51812); assay: Binding affinity to human RPS6KA3 kinase domain 1 at 200 nM by cell-based competition binding assay relative to control in presence of DTT
Chain of Ribosomal protein S6 kinase alpha-3 (Homo sapiens) (P51812 whole entry, the tested form may be a part): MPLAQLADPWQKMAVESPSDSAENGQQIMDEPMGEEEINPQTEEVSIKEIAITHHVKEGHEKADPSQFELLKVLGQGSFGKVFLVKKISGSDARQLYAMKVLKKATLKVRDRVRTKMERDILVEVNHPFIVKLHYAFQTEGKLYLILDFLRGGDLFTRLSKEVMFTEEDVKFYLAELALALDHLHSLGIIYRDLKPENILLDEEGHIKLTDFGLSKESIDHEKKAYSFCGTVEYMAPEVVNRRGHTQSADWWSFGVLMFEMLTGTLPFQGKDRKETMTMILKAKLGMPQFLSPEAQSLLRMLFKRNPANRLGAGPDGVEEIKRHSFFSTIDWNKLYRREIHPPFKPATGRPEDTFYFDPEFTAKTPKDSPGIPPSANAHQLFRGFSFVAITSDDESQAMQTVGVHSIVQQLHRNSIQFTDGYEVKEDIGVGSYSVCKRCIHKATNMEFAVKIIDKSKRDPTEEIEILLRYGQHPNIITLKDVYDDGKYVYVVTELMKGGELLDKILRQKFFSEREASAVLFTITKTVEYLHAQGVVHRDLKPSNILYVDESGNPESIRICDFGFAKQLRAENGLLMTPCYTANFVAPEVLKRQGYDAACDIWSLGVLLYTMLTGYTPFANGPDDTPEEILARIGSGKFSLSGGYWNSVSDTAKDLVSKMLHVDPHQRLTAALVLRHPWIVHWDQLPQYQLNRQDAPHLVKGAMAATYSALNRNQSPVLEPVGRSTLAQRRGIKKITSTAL

[9] = target: Ephrin type-A receptor 2 (Homo sapiens) (UniProt P29317); assay: Binding affinity to human EPHA2 at 200 nM by cell-based competition binding assay relative to control in presence of DTT; procedure, shortened: as §1
Chain of Ephrin type-A receptor 2 (Homo sapiens) (P29317 whole entry, the tested form may be a part): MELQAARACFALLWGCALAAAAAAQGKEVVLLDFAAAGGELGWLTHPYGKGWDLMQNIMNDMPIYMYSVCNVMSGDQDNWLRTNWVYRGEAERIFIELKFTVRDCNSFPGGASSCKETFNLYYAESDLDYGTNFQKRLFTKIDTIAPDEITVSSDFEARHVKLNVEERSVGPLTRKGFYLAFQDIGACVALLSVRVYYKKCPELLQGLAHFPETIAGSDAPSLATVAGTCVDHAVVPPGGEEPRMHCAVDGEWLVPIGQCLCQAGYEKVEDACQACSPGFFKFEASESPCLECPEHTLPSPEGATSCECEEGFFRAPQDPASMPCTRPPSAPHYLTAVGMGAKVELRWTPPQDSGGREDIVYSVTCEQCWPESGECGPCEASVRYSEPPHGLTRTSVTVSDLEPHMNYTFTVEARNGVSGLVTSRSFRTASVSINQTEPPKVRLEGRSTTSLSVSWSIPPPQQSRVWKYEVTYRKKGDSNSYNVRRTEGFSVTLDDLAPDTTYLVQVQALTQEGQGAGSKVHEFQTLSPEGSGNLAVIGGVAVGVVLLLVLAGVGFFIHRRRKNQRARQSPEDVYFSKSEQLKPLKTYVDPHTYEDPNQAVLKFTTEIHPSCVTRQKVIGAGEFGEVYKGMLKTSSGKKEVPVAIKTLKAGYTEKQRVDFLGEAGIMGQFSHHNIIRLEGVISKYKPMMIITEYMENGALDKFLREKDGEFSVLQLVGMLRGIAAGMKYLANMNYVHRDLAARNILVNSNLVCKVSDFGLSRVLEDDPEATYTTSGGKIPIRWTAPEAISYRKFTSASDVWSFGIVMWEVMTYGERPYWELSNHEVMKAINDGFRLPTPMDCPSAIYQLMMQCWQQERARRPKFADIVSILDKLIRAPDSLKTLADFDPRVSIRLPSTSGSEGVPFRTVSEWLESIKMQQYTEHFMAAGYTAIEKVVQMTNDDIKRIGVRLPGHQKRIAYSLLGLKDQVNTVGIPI

[10] = target: Non-receptor tyrosine-protein kinase TYK2 (Homo sapiens) (UniProt P29597); assay: Binding affinity to human TYK2 kinase domain 2 at 200 nM by cell-based competition binding assay relative to control in presence of DTT
[11] = target: High affinity nerve growth factor receptor (Homo sapiens) (UniProt P04629); assay: Binding affinity to human TRKA at 200 nM by cell-based competition binding assay relative to control in presence of DTT
[12] = target: Angiopoietin-1 receptor (Homo sapiens) (UniProt Q02763); assay: Binding affinity to human TIE2 at 50 nM by cell-based competition binding assay relative to control in presence of DTT
[13] = target: Mitogen-activated protein kinase 10 (Homo sapiens) (UniProt P53779); assay: Binding affinity to human JNK3 at 50 nM by cell-based competition binding assay relative to control in presence of DTT; procedure, shortened: as §2
[14] = target: T2, 3-phosphoinositide-dependent protein kinase 1 (Homo sapiens) (UniProt O15530); assay: Binding affinity to human PDPK1 at 50 nM by cell-based competition binding assay relative to control in presence of DTT
T2 sequence (whole entry): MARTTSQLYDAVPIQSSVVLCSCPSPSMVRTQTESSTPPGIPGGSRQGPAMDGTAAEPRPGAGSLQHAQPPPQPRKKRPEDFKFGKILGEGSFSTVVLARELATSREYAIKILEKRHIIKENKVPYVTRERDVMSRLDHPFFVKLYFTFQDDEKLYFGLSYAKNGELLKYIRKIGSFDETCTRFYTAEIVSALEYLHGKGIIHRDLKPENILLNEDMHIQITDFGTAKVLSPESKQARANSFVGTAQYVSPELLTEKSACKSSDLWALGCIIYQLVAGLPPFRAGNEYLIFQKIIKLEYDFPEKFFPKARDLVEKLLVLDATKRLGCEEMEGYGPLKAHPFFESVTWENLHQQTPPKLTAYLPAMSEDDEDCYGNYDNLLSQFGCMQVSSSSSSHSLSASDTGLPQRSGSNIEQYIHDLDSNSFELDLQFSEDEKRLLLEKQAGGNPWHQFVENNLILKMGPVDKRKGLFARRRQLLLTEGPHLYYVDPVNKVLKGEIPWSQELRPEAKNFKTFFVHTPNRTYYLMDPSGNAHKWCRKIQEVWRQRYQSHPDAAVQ

[15] = target: MAP kinase-interacting serine/threonine-protein kinase 2 (Homo sapiens) (UniProt Q9HBH9); assay: Binding affinity to human MKNK2 at 50 nM by cell-based competition binding assay relative to control in presence of DTT
Chain of MAP kinase-interacting serine/threonine-protein kinase 2 (Homo sapiens) (Q9HBH9 whole entry, looked up, the tested form may be a part): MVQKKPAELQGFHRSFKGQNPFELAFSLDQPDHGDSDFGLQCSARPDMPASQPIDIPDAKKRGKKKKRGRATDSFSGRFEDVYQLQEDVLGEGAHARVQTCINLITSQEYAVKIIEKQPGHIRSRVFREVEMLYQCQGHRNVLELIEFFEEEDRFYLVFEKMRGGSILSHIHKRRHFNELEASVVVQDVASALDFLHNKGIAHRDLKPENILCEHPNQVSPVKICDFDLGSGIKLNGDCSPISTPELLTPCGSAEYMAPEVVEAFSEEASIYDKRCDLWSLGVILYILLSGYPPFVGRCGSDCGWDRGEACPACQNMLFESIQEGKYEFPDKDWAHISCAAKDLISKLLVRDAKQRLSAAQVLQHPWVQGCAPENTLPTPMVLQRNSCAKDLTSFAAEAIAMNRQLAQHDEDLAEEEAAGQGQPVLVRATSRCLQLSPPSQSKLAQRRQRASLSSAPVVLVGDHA

[16] = target: Ribosomal protein S6 kinase alpha-3 (Homo sapiens) (UniProt P51812); assay: Binding affinity to human RPS6KA3 kinase domain 1 at 50 nM by cell-based competition binding assay relative to control in presence of DTT
[17] = target: Dual specificity tyrosine-phosphorylation-regulated kinase 1B (Homo sapiens) (UniProt Q9Y463); assay: Binding affinity to human DYRK1B at 50 nM by cell-based competition binding assay relative to control in presence of DTT; procedure, shortened: as §1
Chain of Dual specificity tyrosine-phosphorylation-regulated kinase 1B (Homo sapiens) (Q9Y463 whole entry, looked up): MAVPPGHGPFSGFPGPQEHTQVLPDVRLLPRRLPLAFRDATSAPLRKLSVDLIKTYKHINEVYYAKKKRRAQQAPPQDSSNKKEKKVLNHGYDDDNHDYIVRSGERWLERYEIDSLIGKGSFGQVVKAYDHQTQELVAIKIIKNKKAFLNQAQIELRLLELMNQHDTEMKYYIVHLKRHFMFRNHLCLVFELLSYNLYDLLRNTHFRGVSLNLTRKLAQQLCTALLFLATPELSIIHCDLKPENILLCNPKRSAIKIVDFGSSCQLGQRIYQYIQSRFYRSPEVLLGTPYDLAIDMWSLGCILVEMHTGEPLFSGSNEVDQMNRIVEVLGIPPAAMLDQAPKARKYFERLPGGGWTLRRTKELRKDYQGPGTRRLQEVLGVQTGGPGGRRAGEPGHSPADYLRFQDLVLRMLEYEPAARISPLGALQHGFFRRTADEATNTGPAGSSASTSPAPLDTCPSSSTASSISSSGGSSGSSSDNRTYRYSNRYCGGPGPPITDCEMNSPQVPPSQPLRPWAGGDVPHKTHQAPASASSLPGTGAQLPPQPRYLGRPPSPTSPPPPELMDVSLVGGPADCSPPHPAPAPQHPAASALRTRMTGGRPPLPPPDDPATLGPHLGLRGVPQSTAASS

[18] = target: Atypical kinase COQ8A, mitochondrial (Homo sapiens) (UniProt Q8NI60); assay: Binding affinity to human ADCK3 at 50 nM by cell-based competition binding assay relative to control in presence of DTT
Procedure, shortened: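 Kinase binding profiling ran on a commercial (Ambit) competitive binding screen against a panel of 90 kinases. The screen used reducing conditions with 7.5 mM DTT. To withstand the DTT, the bivalent ligand was tested as its amide isostere, with the disulfide replaced. A staurosporine derivative carrying a 3 β-alanine linker was run as the reference compound.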

For `CO[C@@H]1[C@H](N(C)C(=O)CCC(=O)NCCC(=O)NCCC(=O)NCCC(N)=O)C[C@H]2O[C@]1(C)n1c3ccccc3c3c4c(c5c6ccccc6n2c5c31)C(=O)NC4`, the Activity [1] was 89%, the Activity [2] was 2.2% and the Activity [3] was 7.4%. It also gave an Activity [4] of 0%.

`CO[C@@H]1[C@H](N(C)C(=O)CCC(=O)NCCC(=O)NCCC(=O)NCCC(=O)NCCC(=O)NCCC(=O)NCCC(=O)NCCC(=O)N[C@H]2CSSC[C@@H](C(=O)NCC(N)=O)NC(=O)CNC(=O)[C@H](Cc3ccccc3)NC(=O)[C@H](C(C)C)NC(=O)[C@H](CCCNC(=N)N)NC(=O)[C@H](Cc3ccccc3)NC(=O)[C@H](C(C)C)NC2=O)C[C@H]2O[C@]1(C)n1c3ccccc3c3c4c(c5c6ccccc6n2c5c31)C(=O)NC4` ({Staurosporine-Suc-βAla-βAla-βAla-βAla-βAla-βAla-βAla}-CVFRVFGCG-NH2; disulfide 1-8) gave an Activity [5] of 89%, an Activity [6] of 65% and an Activity [7] of 100%. The Activity [8] was 100%, the Activity [9] was 100% and the Activity [10] was 62%. For the same compound, the Activity [11] was 57%.

In the case of `CO[C@@H]1[C@H](N(C)C(=O)CCC(=O)NCCC(=O)NCCC(=O)NCCC(=O)NCCC(=O)NCCC(=O)NCCC(=O)NCCC(=O)N[C@H]2CNC(=O)C[C@@H](C(N)=O)NC(=O)CNC(=O)[C@H](Cc3ccccc3)NC(=O)[C@H](C(C)C)NC(=O)[C@H](CCCNC(=N)N)NC(=O)[C@H](Cc3ccccc3)NC(=O)[C@H](C(C)C)NC2=O)C[C@H]2O[C@]1(C)n1c3ccccc3c3c4c(c5c6ccccc6n2c5c31)C(=O)NC4` ({Staurosporine-Suc-βAla-βAla-βAla-βAla-βAla-βAla-βAla}-[Dap]VFRVFGD-NH2; lactam 1-8), the Activity [12] is reported as 100%, the Activity [13] is reported as 85% and the Activity [14] is reported as 48%. It also gave an Activity [15] of 100%, an Activity [16] of 100% and an Activity [17] of 79%. It also gave an Activity [18] of 91%.
